From PubChem
CHRM4 antagonist – blocks acetylcholine activation of human M4 receptor | 360,000 tested, 0.73% active | CHO-hM4 cells, ACh EC80, Fluo-8 calcium fluorescence | inhibition, % at 3 µM;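 active = inhibition above its plate's cutoff, the mean inhibition of sample wells plus 3 SD, cut at about 27% in these data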;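 note: 0% = acetylcholine EC80 with DMSO and 100% = DMSO without agonist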
Target sequence (P08173 whole entry, looked up): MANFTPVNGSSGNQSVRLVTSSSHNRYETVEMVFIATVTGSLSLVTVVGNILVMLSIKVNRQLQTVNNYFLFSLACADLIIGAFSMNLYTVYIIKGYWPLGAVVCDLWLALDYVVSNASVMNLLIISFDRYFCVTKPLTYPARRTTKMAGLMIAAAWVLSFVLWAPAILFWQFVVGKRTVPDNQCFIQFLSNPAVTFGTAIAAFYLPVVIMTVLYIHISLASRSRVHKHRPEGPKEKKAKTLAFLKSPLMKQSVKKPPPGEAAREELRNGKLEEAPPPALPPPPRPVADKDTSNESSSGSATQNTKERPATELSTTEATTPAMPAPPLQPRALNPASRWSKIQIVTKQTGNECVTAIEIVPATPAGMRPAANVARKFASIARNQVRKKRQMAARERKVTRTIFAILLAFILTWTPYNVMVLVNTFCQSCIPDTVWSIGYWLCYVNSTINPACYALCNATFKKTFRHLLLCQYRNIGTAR
CHRM5 PAM – positive allosteric modulators of human muscarinic M5 receptor; P08912; CHO-K1 hM5, Fluo-8 calcium, ACh EC20 PAM; 0% = ACh EC20, 100% = ACh EC100; activation, % at 3 µM; 360,000 tested, 0.3% active;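 active = activation above the run cutoff, the mean activation of all test compounds plus 3 SD, cut at about 18% in these data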
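Assay system: CHO-K1 hM5 cells. Also added: acetylcholine at EC20 concentration, added after compound. Dosing: 3 µM, single dose. Times: compound preincubation 140 s before EC20 acetylcholine addition. Signal: Fluo-8 calcium fluorescence. Measure: % activation relative to EC20 and EC100 ACh responses. Repeats: singlicate, one well per test compound.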
CHRM4 PAM – positive allosteric modulators of human muscarinic M4 receptor; P08173; CHO-K1 hM4/Gqi5, Fluo-8 calcium fluorescence, ACh EC20; 0% = ACh EC20, 100% = maximal ACh; activation, % at 3 µM; 360,000 tested, 0.4% active; AID 624126;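 active = activation above its plate's cutoff, the mean activation of sample wells plus 3 SD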
M4 ag – agonists of human muscarinic M4 receptor (CHRM4); P08173; CHO-K1 hM4/Gqi5, Fluo-8 calcium fluorescence; vehicle 0%, full acetylcholine response 100%; activation, % at 3 µM; 360,000 tested, 0.14% active;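 active = activation above the run mean over all test wells plus 3 SD, cut at about 32% in these data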;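 note: peak over basal fluorescence ratio per well then scaled between controls; 0% = DMSO wells and 100% = acetylcholine at EC100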
CHRM5 agonist – CHRM5 agonism in calcium assay. P08912. AID 624037. CHO-K1 hM5 cells, Fluo-8 calcium fluorescence; 0% DMSO wells, 100% maximal acetylcholine response. activation, % at 3 µM. 360,000 tested, 0.19% active;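 active = activation above the run's mean over test compounds plus 3 SD, cut at about 23% in these data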;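 note: signal is peak over basal fluorescence ratio across the kinetic read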
CHRM5 antagonist – CHRM5 antagonism in calcium assay. P08912. CHO-hM5 cells, Fluo-8 calcium fluorescence, ACh EC80. inhibition, % at 3 µM. 360,000 tested, 0.59% active;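 active = inhibition above a per-plate cutoff, the mean of that plate's test compounds plus 3 SD, cut at about 27% in these data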;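 note: 0% = acetylcholine EC80 with DMSO and 100% = DMSO without agonist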
The depositor's hits bear a star; . = not tested or not shown. Shown are actives, neighbours in structure and some others; about 1.8% of the full set was active somewhere.

SMILES	CHRM4 antagonist	CHRM5 PAM	CHRM4 PAM	M4 ag	CHRM5 agonist	CHRM5 antagonist
Clc1ccc2c(c1)C(OC1CN3CCC1CC3)c1ccccc1CS2 (centres undefined)	99*	-18	-42	16	-2	99*
CC(C)(C)C(=O)OC[N+](C)(C)CCOC(=O)C(O)(c1ccccc1)C1CCCC1 (centres undefined)	99*	-34	-24	0	-14	99*
CCN1C(=O)CC(c2cccnc2)=Nc2ccccc21	2	19*	-6	2	5	-2
O=C1NC(=O)N(c2ccccc2)C(=O)/C1=C/c1ccc(Sc2ccccc2)o1	-1	6	6	3	2	-1
COc1cc(C(=O)OC2C[C@H]3CC[C@@H](C2)N3)ccc1O (some centres undefined)	38*	-8	-16	0	-8	2
O=[N+]([O-])c1ccc(-[n+]2c(-c3ccccc3)cc(-c3ccccc3)cc2-c2ccccc2)cc1	40*	-25	-10	1	-23	13
CN1CCN(C(=O)COc2ccc(S(=O)(=O)NC3CCCCC3)cc2Cl)CC1	-3	21*	4	1	2	-19
O=C1/C(=C\c2cc3c(cc2Br)OCO3)N2CCC1CC2	7	-3	3	-1	-8	9
CC[C@H]1C2C[C@H]3[C@@H]4N(C)c5ccccc5C45C[C@H](C2[C@H]5O)N3[C@@H]1O (some centres undefined)	4	-4	-2	0	0	0
CCOC(=O)C1(c2ccccc2)Oc2ccccc2C(c2ccc(OC)cc2)=C1C(=O)OC (centres undefined)	-5	1	-3	-1	-2	-10
O=C1NC(=O)C(=Cc2ccc(N3CCN(C(=O)c4ccccc4)CC3)c([N+](=O)[O-])c2)C(=O)N1	48*	-2	54*	41*	5	2
COc1ccccc1CCNC1C2CC3CC(C2)CC1C3 (centres undefined)	32*	-7	-14	1	-8	8
CC(C)OCC(O)CN1CC2C[C@@H](C1)Cn1c2cccc1=O (some centres undefined)	-13	2	3	1	-1	-8
CC[C@H]1CN(C)CCc2c([nH]c3ccccc23)C(=O)C[C@@H]1/C(=C\OC)C(=O)OC	-6	-1	1	1	-2	9
OC(c1ccccc1)(c1ccccc1)C1CN2CCC1CC2 (centres undefined)	75*	-22	-21	1	-12	99*
COc1ccc2ccccc2c1CNCCc1ccccc1	5	18*	-4	5	-4	-4
C(=NC12CN3CN(CN(C3)C1)C2)c1cccnc1	3	14	19*	1	0	-3
O=C(c1ccc(Cl)cc1)C1CCCN(Cc2ccc3c(c2)OCCO3)C1 (centres undefined)	4	-7	-15	2	-10	-8
CCC(=NCc1ccco1)c1c(O)n(-c2ccc(OC)cc2)c(=O)[nH]c1=O	-5	-7	4	1	7	10
CCCNC(=O)c1c(N)n(Cc2ccc3c(c2)OCO3)c2nc3ccccc3nc12	3	7	-3	1	4	-7
CC(C)(C)NC(=O)NC(=O)CN1CC=C(c2ccccc2)CC1	-4	-2	0	0	-5	-1
CCCC(=O)OCC[N+](C)(C)C	-4	-15	-5	1	42*	-8
C[N+]1(C)C2CC(OC(=O)[C@H](CO)c3ccccc3)CC1C1OC12 (some centres undefined)	.	-18	.	.	-2	99*
C[C@]12CCC3C(CC[C@H]4C[C@H](O)CC[C@]34C)C1[C@@H](O)[C@@H](O)[C@@H]2O (some centres undefined)	3	-3	-3	0	0	14
COC(=O)C1=C(c2ccc(F)cc2F)C[C@@H]2CC[C@H]1N2C	29*	-38	-18	1	-12	21
O=C(O)c1[nH]c(=O)[nH]c(=O)c1F	-3	-1	5	1	-3	15
CC1CCCCN1CC(O)c1c[nH]c2ccccc12 (centres undefined)	0	4	3	1	-4	5
O=C(c1ccc(Cl)cc1)C1CCCN(Cc2cccc3cnccc23)C1 (centres undefined)	48*	-36	-45	6	-16	48*
